For series [1], the system named is Rattus norvegicus. Put plainly: Antidiabetic activity in diet-induced obese Sprague-Dawley rat assessed as decrease in glucose excursion at 0.3 mg/kg, po administered once daily for 3 weeks by OGTT. The series is classed as functional, organism-based. Set-up: dose 0.3 mg/kg. The method in brief: (§1)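 Male Sprague-Dawley DIO rats (n = 10/group), 550–650 g, reverse light/dark cycle, high fat diet from 7 weeks of age; dosed po once daily in Klucel suspension.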

Series [2] concerns Rattus norvegicus. In words: Antidiabetic activity in diet-induced obese Sprague-Dawley rat assessed as decrease in glucose excursion at 1 mg/kg, po administered once daily for 3 weeks by OGTT. The series is classed as functional, organism-based. Set-up: dose 1 mg/kg. Put shortly:
as §1

In series [3] the test system is Rattus norvegicus. Put plainly: Antiobesity activity in diet-induced obese rat assessed as decrease in food intake at 0.3 mg/kg, po administered once daily for 3 weeks. The series is classed as functional. Set-up: scale not given: the % may be the effect or the level left. The method in brief:
(§2)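 Male DIO rats, 19 weeks old, on high fat diet for 12 weeks, dosed po once daily with Klucel (hydroxypropyl cellulose) suspension for 22 days; 10 rats per group. Body weight followed throughout; daily food intake recorded on days 1–3, 8, 9, 15 and 16, values averaged per group.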

The nature of series [4]: Cmax in diet-induced obese rat at 3 mg/kg, po administered once daily for 3 weeks. The series is classed as ADME, organism-based. Set-up: dose 3 mg/kg, route oral. The conditions noted are these: in vivo.
For series [5], the system named is Rattus norvegicus. Put plainly: Antiobesity activity in diet-induced obese rat assessed as reduction in body weight gain at 3 mg/kg, po administered once daily for 3 weeks. Set-up: scale not given: the % may be the effect or the level left. The series is classed as functional. The method in brief:
as §2

For series [6], the system named is Rattus norvegicus. In words: Antiobesity activity in diet-induced obese rat assessed as reduction in body weight gain at 1 mg/kg, po administered once daily for 3 weeks. The series is classed as functional. Set-up: scale not given: the % may be the effect or the level left. The method in brief: as §2
Series [7] can be described thus: Oral bioavailability in Beagle dog at 10 mg/kg. The series is classed as ADME, organism-based, Canis lupus familiaris. The conditions noted are these: in vivo. The method in brief:
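Plasma extracted by acetonitrile precipitation and quantified by LC-MS/MS (5.0–5000 ng/mL); noncompartmental PK; bioavailability relative to 5 mg/kg iv; mean of n = 3.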

Series [8] is described as follows: Oral bioavailability in Hanover Wistar rat at 10 mg/kg. The series is classed as ADME, organism-based. The conditions noted are these: in vivo. The method in brief:
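Hanover Wistar rats (n = 3) with jugular/femoral cannulae, oral gavage of a 2 mg/mL suspension in 2% Klucel LF with 0.1% Tween 80; femoral-vein sampling, EDTA plasma, acetonitrile precipitation, LC-MS/MS (5.0–5000 ng/mL), noncompartmental analysis; F relative to 5 mg/kg iv; mean of n = 3.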

A short description of series [9]: Tmax in Beagle dog at 10 mg/kg, po. The settings on record: in vivo. Set-up: dose 10 mg/kg, route oral. The series is classed as ADME, organism-based, Canis lupus familiaris. The method in brief: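 Oral gavage to rats (jugular/femoral vein-cannulated, femoral vein blood sampling) or beagle dogs, n = 3, as a 2 mg/mL suspension in 2% Klucel LF with 0.1% Tween 80 in water. Plasma extracted by acetonitrile protein precipitation and quantified by LC-MS/MS (linear 5.0–5000 ng/mL). Noncompartmental analysis; mean of 3.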

Series [10] can be described thus: Half life in Beagle dog at 5 mg/kg, iv. The series is classed as ADME, organism-based, Canis lupus familiaris. Set-up: dose 5 mg/kg, route intravenous. The settings on record: in vivo. The method in brief: (§3)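 Plasma levels by protein precipitation with acetonitrile and LC-MS/MS (linear range 5.0–5000 ng/mL); noncompartmental analysis; mean of n = 3.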
Series [11] is described as follows: Clearance in Beagle dog at 5 mg/kg, iv. The series is classed as ADME, organism-based, Canis lupus familiaris. The settings on record: in vivo. Set-up: dose 5 mg/kg, route intravenous. The method in brief:
as §3

Series [12] can be described thus: Clearance in Hanover Wistar rat at 5 mg/kg, iv. The series is classed as ADME, organism-based. Set-up: dose 5 mg/kg, route intravenous. The conditions noted are these: in vivo. The method in brief: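 Hanover Wistar rats (n = 3) cannulated in jugular and femoral veins, dosed iv 5 mg/kg via jugular vein as a solution in 2% DMA, 15% PEG400, 77% of 28% HPβCD in pH 7 PBS. Femoral-vein blood, EDTA plasma, acetonitrile precipitation, LC-MS/MS, noncompartmental analysis; mean of n = 3.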

A short description of series [13]: Volume of distribution in Beagle dog at 5 mg/kg, iv. The series is classed as ADME, organism-based, Canis lupus familiaris. Set-up: dose 5 mg/kg, route intravenous. The settings on record: in vivo.
A short description of series [14]: Inhibition of P-glycoprotein.
Series [15] can be described thus: Volume of distribution in Hanover Wistar rat at 5 mg/kg, iv. The series is classed as ADME, organism-based. Set-up: dose 5 mg/kg, route intravenous. The settings on record: in vivo.
In series [16] the target is Cytochrome P450 2D6 (Homo sapiens, UniProt P10635). In words: Inhibition of CYP2D6. The series is classed as ADME.
Sequence of Cytochrome P450 2D6 (P10635 whole entry): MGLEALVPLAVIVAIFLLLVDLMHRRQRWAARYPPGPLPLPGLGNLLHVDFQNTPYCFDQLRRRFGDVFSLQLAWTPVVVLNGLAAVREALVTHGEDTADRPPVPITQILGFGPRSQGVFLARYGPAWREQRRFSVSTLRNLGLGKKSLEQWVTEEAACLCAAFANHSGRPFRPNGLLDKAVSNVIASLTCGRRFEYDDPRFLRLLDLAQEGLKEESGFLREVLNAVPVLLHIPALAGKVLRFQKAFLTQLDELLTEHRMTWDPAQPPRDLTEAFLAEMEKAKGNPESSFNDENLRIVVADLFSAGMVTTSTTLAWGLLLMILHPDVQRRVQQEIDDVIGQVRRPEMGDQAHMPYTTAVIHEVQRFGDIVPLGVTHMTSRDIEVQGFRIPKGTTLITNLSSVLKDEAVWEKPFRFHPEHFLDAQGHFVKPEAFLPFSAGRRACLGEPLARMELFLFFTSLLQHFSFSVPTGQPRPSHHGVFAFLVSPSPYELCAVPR
For series [17], the target named is T1, Diacylglycerol O-acyltransferase 2 (Homo sapiens, UniProt Q96PD7).
T1 sequence (Q96PD7 whole entry): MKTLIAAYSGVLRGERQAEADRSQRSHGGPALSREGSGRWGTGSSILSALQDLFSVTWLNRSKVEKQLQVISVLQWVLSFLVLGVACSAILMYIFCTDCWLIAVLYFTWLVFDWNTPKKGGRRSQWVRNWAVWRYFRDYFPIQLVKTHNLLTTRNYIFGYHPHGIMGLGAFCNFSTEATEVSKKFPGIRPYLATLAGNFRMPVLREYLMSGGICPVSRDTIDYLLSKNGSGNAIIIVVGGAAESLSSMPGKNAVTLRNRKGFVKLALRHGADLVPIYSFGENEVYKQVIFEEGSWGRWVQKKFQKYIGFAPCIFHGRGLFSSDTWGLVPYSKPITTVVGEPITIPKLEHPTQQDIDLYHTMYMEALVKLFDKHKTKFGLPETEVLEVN
Put plainly: Inhibition of human DGAT2 expressed in baculovirus infected Sf9 cells using palmitoyl-1-14C-coenzyme A by TLC assay. Put shortly:
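DGAT-2 membranes from baculovirus-infected Sf9 cells, diluted to 0.313 mg/mL in 50 mM Tris pH 7.5, 20 mM MgCl2, 0.25 M sucrose. Preincubated 15 min on ice with compound (0–600 μM solutions in 20% DMSO), then DAG and 8.3 μM [14C]palmitoyl-CoA solutions added; 5 min at 37 °C. Lipids extracted with chloroform/methanol, resolved by TLC, phosphoimager read-out.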

Series [18] has as its system Rattus norvegicus. Put plainly: Antidiabetic activity in diet-induced obese Sprague-Dawley rat assessed as insulin-mediated decrease in glucose level at 3 mg/kg, po administered once daily for 3 weeks OGTT. Set-up: dose 3 mg/kg. The series is classed as functional, organism-based. Put shortly:
as §1

Series [19] deals with T2, Sterol O-acyltransferase 2 (Homo sapiens, UniProt O75908).
T2 sequence (O75908 whole entry): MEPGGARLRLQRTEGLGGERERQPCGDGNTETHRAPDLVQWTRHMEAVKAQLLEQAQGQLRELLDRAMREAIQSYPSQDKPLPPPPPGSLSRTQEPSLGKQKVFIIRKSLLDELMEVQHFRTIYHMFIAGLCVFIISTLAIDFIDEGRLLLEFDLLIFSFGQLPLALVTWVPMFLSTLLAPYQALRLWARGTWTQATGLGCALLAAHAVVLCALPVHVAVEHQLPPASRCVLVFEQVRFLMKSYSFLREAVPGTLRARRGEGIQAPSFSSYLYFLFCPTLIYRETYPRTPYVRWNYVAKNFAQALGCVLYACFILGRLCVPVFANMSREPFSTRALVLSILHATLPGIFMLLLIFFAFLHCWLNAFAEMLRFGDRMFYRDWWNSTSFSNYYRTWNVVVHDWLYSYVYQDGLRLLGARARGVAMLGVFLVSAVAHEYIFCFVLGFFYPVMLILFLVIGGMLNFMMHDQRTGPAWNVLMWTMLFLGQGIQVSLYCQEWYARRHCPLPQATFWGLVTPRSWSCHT
Put plainly: Inhibition of human ACAT2 expressed in human HepG2 cells after incubated with compound for 15 mins measured after 1 hr using palmitoyl-1-14C-coenzyme A by TLC assay. The series is classed as cell-based. The method in brief: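 HepG2 membranes (mixed ACAT1/ACAT2), 2.6 mg/mL stock, diluted to 0.52 mg/mL in Tris pH 7.5 buffer. Preincubated 15 min on ice with compound (0–600 μM solutions in 20% DMSO), then 2.37 μM [1-14C]palmitoyl-CoA solution added. Product extracted and resolved by TLC with phosphoimager read-out.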

Activity calls are given as the source filed them.

Consider one molecule from ChEMBL document CHEMBL1764953, “Discovery of orally active carboxylic acid derivatives of 2-phenyl-5-trifluoromethyloxazole-4-carboxamide as potent diacylglycerol acyltransferase-1 inhibitors for the potential treatment of obesity and diabetes” (J Med Chem, 2011).

By Cmax is commonly meant the peak of the concentration-time curve. A word on the bioavailability: it is dose-corrected exposure relative to a reference, in per cent. One may read the Tmax as the time at which the peak concentration occurs. The half-life is the time needed for the level to fall by half in the phase considered. A word on the clearance: it is the rate of elimination divided by the concentration. As a reminder, the Vd is a proportionality between amount in the body and measured concentration, not a real space. The term IC50 denotes the concentration at which inhibition is half-maximal.

For `O=C(Nc1ccc(C2CCN(C(=O)[C@H]3CC[C@H](C(=O)O)CC3)CC2)cc1)c1nc(-c2ccccc2)oc1C(F)(F)F`, the result in series [1], in [2] and in [18] was Active. Besides, the Activity in series [3] was 17%; in series [5], 8%; in series [6], 6%. Further, the Cmax in series [4] was 15.1 µM. Moreover, the bioavailability was 33% in series [7] and 73% in series [8]. Moreover, in series [9], the Tmax was determined as 2 h. The half-life in series [10] is 318 min. Besides, the clearance was 1.3 mL/min/kg in series [11] and 0.38 mL/min/kg in [12]. Further, the values for the Vd in series [13] and in series [15] were 0.38 L/kg and 0.27 L/kg, respectively. Also, in [14], the inhibition result is “inactive”. The IC50 in series [16] was over 50 µM; in series [17], over 100 µM; in [19] it was 68.4 µM.
